What all share (type): functional, cell-based
One assay concerns Bel-7402. Description: Cytotoxicity against human Bel7402 cells after 24 hrs by MTT assay. Summed up:
(§1)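 Human cancer cell lines from ATCC were seeded at 3000 cells per well and dosed 24 h after seeding across a range of concentrations. After 24 h of compound exposure, MTT was added and incubation continued another 24 h. Viability was read as absorbance at 570 nm and IC50 calculated. Paclitaxel was the positive control.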
In general terms: Tetrazolium dyes change colour on reduction, which living cells bring about.

For a further assay, the system named is PC-3M. Nature of the assay: (§2) Cytotoxicity against human PC3M cells after 24 hrs by MTT assay. The essentials:
as §1

In the next assay the test system is HCT-8. Nature of the assay: Cytotoxicity against human HCT8 cells after 24 hrs by MTT assay. The essentials: as §1
The test system of another assay is A549. Description: Cytotoxicity against human A549 cells after 24 hrs by MTT assay. The essentials:
as §1

Assay [1] is described as follows: as §2. Conditions: PC-3M. The essentials:
as §1

Molecules are shown by their SMILES.

With `C[C@@H]1COC(=O)[C@H]2[C@@H]1C[C@H](O)[C@@]2(C)O`, the Activity entry with Bel-7402, with PC-3M, with HCT-8 and in the assay on A549 was “Not toxic” each time.
Regarding `C[C@]12O[C@@H]3OC(=O)[C@H]1[C@H](C[C@@H]2O)[C@H]3CO`, the Activity result in the assay with Bel-7402, in the assay with PC-3M, in the assay on HCT-8 and in the assay on A549 was “Not toxic” throughout.
As for `C=C1[C@H]2OC[C@H]3[C@@H]1C[C@H](O)[C@@]3(C)O2`, the Activity result with Bel-7402, in the assay on PC-3M, in the assay on HCT-8 and in the assay with A549 was “Not toxic” in each case.
Turning to `C=C(C=O)[C@H]1C[C@H](O)[C@@](C)(O)[C@H]1C(=O)OC`, the Activity entry in the assay with Bel-7402, in the assay with PC-3M, in the assay on HCT-8 and in the assay on A549 was “Not toxic” each time.
`C=C(C=O)[C@@]1(O)C[C@H](OC(C)=O)C(CO)=C1C=O`: the Activity entry in the assay on Bel-7402, in the assay on PC-3M, with HCT-8 and in the assay on A549 was “Not toxic” in each case.
One may read the IC50 as the concentration at which inhibition is half-maximal. Higher therefore signals a need for much substance. Regarding `COc1cc(C[C@H]2CO[C@H](c3ccc(O)c(OC)c3)[C@H]2COC(=O)CC(C)C)ccc1O` [(+)-9'-ISOVALEROXYLARICIRESINOL], the Activity result with Bel-7402 and in the assay with A549 was “Not toxic” in each case. The IC50 in assay [1] came out at 8.1 µM; in the assay on HCT-8 (HCT-8, 24 h), 5.3 µM.
For `C=C1[C@H]2O[C@@H](O)[C@H]3[C@@H]1C[C@H](O)[C@@]3(C)O2`, the Activity entry in the assay on Bel-7402, in the assay with PC-3M, in the assay with HCT-8 and in the assay with A549 was “Not toxic” throughout.
Turning to `C=C(CO)[C@H]1C[C@H](O)[C@@](C)(O)[C@H]1CO`, the Activity entry in the assay on Bel-7402, with PC-3M, with HCT-8 and in the assay on A549 was “Not toxic” throughout.
In the case of `C=C1COC(=O)[C@H]2[C@@H]1C[C@H](O)[C@@]2(C)O`, the Activity result with Bel-7402, in the assay on PC-3M, in the assay on HCT-8 and with A549 was “Not toxic” each time.
Take `C=C1[C@H]2OC(=O)[C@H]3[C@@H]1C[C@H](O)[C@@]3(C)O2`: the Activity result in the assay with Bel-7402, with PC-3M, in the assay on HCT-8 and with A549 was “Not toxic” throughout.
Regarding `C[C@H]1COC(=O)[C@H]2[C@@H]1C[C@H](O)[C@@]2(C)O`, the Activity result in the assay on Bel-7402, with PC-3M, in the assay on HCT-8 and in the assay on A549 was “Not toxic” in each case.
With `CO[C@H]1OC(=O)[C@H]2[C@@H]3C[C@H](O)[C@@]2(C)OC[C@H]13`, the Activity result in the assay on Bel-7402, in the assay with PC-3M, in the assay with HCT-8 and in the assay with A549 was “Not toxic” in each case.
Take `C=C1CO[C@@]2(CO)C(CO)=CC[C@H]12`: the Activity result with Bel-7402, in the assay with PC-3M, in the assay with HCT-8 and in the assay on A549 was “Not toxic” throughout.
As for `CO[C@@H]1O[C@]2(C)[C@@H](O)C[C@@H]3[C@H]1COC(=O)[C@@H]32`, the Activity entry in the assay with Bel-7402, in the assay on PC-3M, in the assay on HCT-8 and in the assay with A549 was “Not toxic” in each case.

(Values after ChEMBL document CHEMBL1157057, “Iridoids and lignans from Valeriana jatamansi” (J Nat Prod, 2010).)
